From ChEMBL document CHEMBL3351571, “Peptidomimetics of Arg-Phe-NH2 as small molecule agonists of Mas-related gene C (MrgC) receptors” (Bioorg Med Chem, 2014)
The source made the active and inactive calls. The rule behind the calls is not given here. Square brackets hold non-standard residues; d marks the D form. Peptide text beside a SMILES is read from it. dPhe(4-guanidino) = N=C(N)Nc1ccc(C[C@@H](N)C(=O)O)cc1; Phe(4-guanidino) = N=C(N)Nc1ccc(C[C@H](N)C(=O)O)cc1

What was measured:
Type in all cases: cell-based
[1] = biological target: T1, Mas-related G-protein coupled receptor member X1 (Homo sapiens, UniProt Q96LB2); assay: Agonist activity at human MrgX1 transfected in HEK293 cells by FLIPR assay
T1 sequence (Q96LB2 whole entry): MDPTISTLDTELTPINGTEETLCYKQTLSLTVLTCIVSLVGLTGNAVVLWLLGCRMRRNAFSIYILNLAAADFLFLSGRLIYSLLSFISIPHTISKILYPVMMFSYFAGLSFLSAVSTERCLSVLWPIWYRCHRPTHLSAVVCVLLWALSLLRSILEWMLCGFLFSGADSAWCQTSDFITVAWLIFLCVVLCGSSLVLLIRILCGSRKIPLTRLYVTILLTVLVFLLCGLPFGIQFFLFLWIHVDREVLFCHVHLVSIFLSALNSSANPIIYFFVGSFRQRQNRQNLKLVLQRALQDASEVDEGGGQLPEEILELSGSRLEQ
How it was run: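 Human MrgX1 stably expressed in HEK293 cells, plated at 25,000 cells/well 2 days before imaging. Cells loaded with 2 μM Fluo 4AM plus 1% Trypan Red in HBSS for 50 min at 37°C, then equilibrated 10 min at room temperature. Serial dilutions in HBSS added alongside BAM 8-22 (positive) and HBSS (negative) controls.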

[2] = biological target: T2, Mas-related G-protein coupled receptor member X1 (Rattus norvegicus, UniProt Q8R4G1); assay: Agonist activity at rat MrgX1 transfected in HEK293 cells by FLIPR assay
T2 sequence (Q8R4G1 whole entry): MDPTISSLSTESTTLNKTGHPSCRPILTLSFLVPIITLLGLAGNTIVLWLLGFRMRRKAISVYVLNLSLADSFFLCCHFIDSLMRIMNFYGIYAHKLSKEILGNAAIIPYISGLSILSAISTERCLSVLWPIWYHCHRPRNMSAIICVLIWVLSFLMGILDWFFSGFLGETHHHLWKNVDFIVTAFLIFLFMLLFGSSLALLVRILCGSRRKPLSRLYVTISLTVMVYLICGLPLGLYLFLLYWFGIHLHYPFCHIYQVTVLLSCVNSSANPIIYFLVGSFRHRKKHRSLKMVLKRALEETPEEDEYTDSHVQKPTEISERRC
How it was run: (§1)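 Rodent Mrg receptors were transiently transfected into HEK293 or KNRK cells, which were plated at 25,000 cells/well and imaged 2 days later. Cells were loaded with 2 μM Fluo 4AM and 1% Trypan Red in HBSS for 50 min at 37°C, then held 10 min at room temperature.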

[3] = biological target: T3, Mas-related G-protein coupled receptor member X1 (Mus musculus, UniProt Q8CIP3); assay: Agonist activity at mouse MrgC11 transfected in HEK293 cells by FLIPR assay; how it was run: as §1
T3 sequence (Q8CIP3 whole entry): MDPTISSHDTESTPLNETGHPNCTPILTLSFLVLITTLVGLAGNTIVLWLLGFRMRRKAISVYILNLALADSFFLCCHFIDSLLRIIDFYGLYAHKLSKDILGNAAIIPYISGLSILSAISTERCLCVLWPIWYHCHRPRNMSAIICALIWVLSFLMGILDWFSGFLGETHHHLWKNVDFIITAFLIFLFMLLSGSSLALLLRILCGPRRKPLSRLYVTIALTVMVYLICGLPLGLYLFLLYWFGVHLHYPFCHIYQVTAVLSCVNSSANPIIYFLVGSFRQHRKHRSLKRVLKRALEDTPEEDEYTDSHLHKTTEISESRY

[4] = biological target: T1, Mas-related G-protein coupled receptor member X1; assay: Antagonist activity at human MrgX1 transfected in HEK293 cells at 200 uM by FLIPR assay

Row | EC50 [1] | EC50 [2] | EC50 [3] | Activity [4] | Compound
1 | > 100 µM | > 100 µM | 7.94 µM | – | N=C(N)N[C@@H]1CN[C@H](C(=O)N[C@@H](Cc2ccccc2)C(N)=O)C1
2 | > 100 µM | > 100 µM | 0.501 µM | – | N=C(N)NC[C@@H]1CN[C@H](C(=O)N[C@@H](Cc2ccccc2)C(N)=O)C1
3 | 0.0251 µM | > 2 µM | > 2 µM | – | COc1ccc(-c2ccc(C(=O)Nc3cccc(Cn4ncc(N5CCNCC5)cc4=O)c3C)cc2)cn1
4 | > 100 µM | 0.631 µM | 1.26 µM | inactive | N=C(N)Nc1ccc(C[C@@H](N)C(=O)N[C@@H](Cc2ccccc2)C(N)=O)cc1 (H-[dPhe(4-guanidino)]-Phe-NH2)
5 | > 100 µM | 50.1 µM | 15.8 µM | – | N=C(N)Nc1ccc(C[C@H](N)C(=O)N[C@@H](Cc2ccccc2)C(N)=O)cc1 (H-[Phe(4-guanidino)]-Phe-NH2)
6 | > 100 µM | 3.98 µM | 0.794 µM | – | N=C(N)N1CCC(C(N)C(=O)N[C@@H](Cc2ccccc2)C(N)=O)CC1 (some centres undefined)
